# Source: PubChem BioAssay (Broad Institute)
# CFTR F508del cor: correctors of CFTR F508del function in bronchial epithelial cells; CFBE cells, YFP halide quenching; stimulated with forskolin plus potentiator P3; % fluorescence drop versus neutral controls; activity (quench increase), % at 7.58 µM; actives 0.36% (n = 350,000); AID 720511;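 active = mean added fluorescence quench of at least 8% versus neutral control, with both replicates also reaching 8%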;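 also: cells transiently co-express mutant CFTR-F508del with the halide-sensitive YFP; corrector assay measuring rescue of mutant channel to the surface after 24 h compound exposure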
# CAL PDZ FP-1: human CAL PDZ-peptide interaction inhibition; inhibition, % at 20 µM; actives 0.02% (n = 330,000); purified CAL PDZ, TMR-peptide fluorescence polarization, 1 h; AID 504414;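 active = highest replicate inhibition of at least 40%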
#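 Material: tagged CAL PDZ domain; buffer or medium: 25 mM sodium phosphate pH 7.4, 150 mM NaCl, TCEP, IgG, Thesit; compound dosing: single point, 20 µM; schedule: 1 h incubation at room temperature before polarization reading; measured by: FP readout, S and P plane fluorescence; read-out basis: percent inhibition from loss of millipolarization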
# miR122 inh: miR-122 inhibition in Huh7 cells | activation (reporter increase), % at 12.5 µM | actives 0.3% (n = 340,000) | Huh7 miR-122 Renilla luciferase sensor, 48 h; neutral wells = 0, positive control = 100;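 active = mean replicate activation score at least 90 and every replicate individually at or above 90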;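 also: higher luciferase means less miR-122 activity so hits act as miR-122 inhibitors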
# CAL PDZ FP-2: inhibitors of human CAL PDZ peptide binding; AID 602252; actives 0.92% (n = 300,000); inhibition, % at 24.9 µM; purified CAL PDZ, TMR-peptide fluorescence polarization, 1 h; Q9HD26;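 active = mean inhibition of at least 30% with at least half of replicates also reaching 30%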
# PGC1a acetyl inh: PGC1a acetylation modulation, inhibitor mode; U2OS PGC1a acetylation, AlphaScreen anti-acetyl-lysine; with virally co-expressed GCN5 acetyltransferase; inhibition, % at 15.6 µM; actives 0.17% (n = 350,000); AID 651687;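 active = every replicate shows inhibition of at least 40%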
# ARNT-TACC3 inh: disruptors of human ARNT/TACC3 interaction. Q9Y6A5. AlphaScreen His-ARNT PAS-B/GST-TACC3 binding, luminescence; TACC3 fragment carries E629A point mutation. inhibition, % at 9.99 µM. actives 0.66% (n = 390,000). AID 623870;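 active = mean inhibition of replicates at least 50% and at least half of replicates each reaching 50%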
# A number is an active result; – = inactive; · = not tested or not shown; + = active, no number; [ ] = dose if it differs, or a comment. An excerpt weighted towards active compounds, which were near 1.7% of everything screened.
SMILES,CFTR F508del cor,CAL PDZ FP-1,miR122 inh,CAL PDZ FP-2,PGC1a acetyl inh,ARNT-TACC3 inh
CS(=O)(=O)N(CC(=O)Nc1cccc(F)c1)c1cccc([N+](=O)[O-])c1,·,–,277,–,–,–
C[C@@H]1CN([C@@H](C)CO)C(=O)Cc2cc(NS(=O)(=O)c3cccs3)ccc2O[C@H]1CN(C)Cc1ccc(C(=O)O)cc1,–,·,–,·,–,–
C[C@@H]1CCCCO[C@@H](CN(C)Cc2ccccc2)[C@@H](C)CN([C@H](C)CO)C(=O)c2cc(NS(C)(=O)=O)ccc2O1,–,·,–,·,–,·
CCCOC(=O)CN1C(=O)c2ccccc2C1=O,·,–,–,–,–,–
Cc1cnc(NC(=O)c2ccc3c(c2)OCCO3)s1,9.0,–,–,–,–,–
C[C@@H]1CN([C@H](C)CO)C(=O)c2cccc(NC(=O)Nc3ccc4c(c3)OCO4)c2O[C@@H]1CN(C)S(=O)(=O)c1cn(C)cn1,–,·,–,·,–,–
c1ccc(CN2CCN(c3nc(-c4ccccn4)nc4ccccc34)CC2)cc1,·,–,–,–,–,–
c1ccc(CCN(Cc2ccccc2)Cc2nc(C3CC3)no2)cc1,8.9,–,·,–,·,·
Cc1ccc(C)c(NS(=O)(=O)c2ccc3oc(=O)ccc3c2)c1,–,–,–,–,–,–
O=C(CC1CC1)N[C@H]1CC[C@H](CCNS(=O)(=O)c2ccc(Cl)cc2)O[C@H]1CO,–,·,·,·,53,–
CC(=O)Nc1ccc(NC(=O)COC(=O)C2(c3ccc(Cl)cc3)CCCC2)cc1,·,–,·,–,·,–
Cc1ccccc1-n1nc2c(c1NC(=O)c1cc3ccccc3oc1=O)CS(=O)C2 (stereo not given),·,·,–,97,–,–
O=S(=O)(NCC1CCCO1)c1ccc(Cl)c(C(F)(F)F)c1 (stereo not given),·,–,155,·,–,–
Cc1ccc(N2CC(=O)Nc3c(sc4nc(C)cc(C)c34)C2=O)cc1,–,–,–,·,–,–
[N-]=[N+]=NCc1ccccc1C[C@]1(C(=O)NCc2ccccc2)COC(c2ccc(OCCCO)cc2)=N1,–,·,·,·,–,–
CNCCCNC(=O)c1ccc(/C=N/O)nc1,–,–,·,–,·,61
O=C(NCc1ccccn1)c1ccc(/C=N/O)nc1,·,–,–,–,–,38
COc1cc(NC(=S)Nc2ccccn2)cc(OC)c1,·,–,·,43.5,·,–
COc1ccc(OC)c(C(=O)CSc2nnnn2C)c1,·,–,–,–,·,–
CC(C)c1nc2oc3c(NCCO)ncnc3c2c2c1COC(C)(C)C2,12.7,–,·,·,–,–
COc1cccc(C(=O)N2C[C@H]3[C@@H](c4ccccc42)[C@@H](CO)N3C(=O)c2ccc(F)cc2)c1,–,·,228.6[16.7 µM],·,–,–
CC(C)NC(=O)NCC[C@@H]1CC[C@@H](NS(=O)(=O)c2ccccc2)[C@@H](CO)O1,–,·,·,·,–,·
O=C(C[C@H]1CC[C@@H](NC(=O)Nc2cc(F)ccc2F)[C@H](CO)O1)Nc1ccc(-c2ccccc2)cc1,–,·,·,·,–,48.4
CCOC(=O)/C(C#N)=C1/C(=O)N(Cc2ccccc2)c2ccccc21,–,–,–,–,73,–
CCCC#Cc1ccc([C@H]2[C@@H](CO)N3CCCCN(S(=O)(=O)c4ccccc4C)C[C@H]23)cc1,14,·,–,·,–,–
SMILES,CFTR F508del cor,CAL PDZ FP-1,miR122 inh,CAL PDZ FP-2,PGC1a acetyl inh,ARNT-TACC3 inh
O=C(CCC(=O)Nc1ccc(Br)cc1)N/N=C/c1ccccc1O,–,–,–,+,–,–
COc1ccc(N)cc1C#N,–,–,–,–,–,–
C[C@@H]1CN([C@@H](C)CO)C(=O)c2cc(NC(=O)Cc3ccccc3)ccc2O[C@H]1CN(C)C,–,·,–,·,–,–
O=C(Nc1ccccc1N1CCOCC1)c1ccc(S(=O)(=O)NCc2ccco2)cc1,–,–,·,–,–,–
O=C(CSC1=NCCN1)Nc1ccccc1[N+](=O)[O-],–,–,·,–,–,–
C[C@@H]1CN([C@H](C)CO)C(=O)CCCn2cc(nn2)CO[C@@H]1CN(C)Cc1cccc(C(F)(F)F)c1,–,·,–,·,–,·
O=C(Nc1cccc(Cl)c1)N1C[C@H]2[C@@H](c3ccccc31)[C@H](CO)N2Cc1ccncc1,–,·,–,·,–,–
O=C(NCc1cccnc1)/C(=C/c1ccc(-c2cccc(C(F)(F)F)c2)o1)NC(=O)c1ccccc1,·,–,–,42,·,–
COc1cc(N)ccc1Cc1ccc(N)cc1OC,·,·,–,56,–,–
Oc1c(CN2CCCCC2)cc(COCc2ccccc2)c2cccnc12,·,–,–,–,–,62
CC(=O)n1cc(/C=N/NC(=O)c2ccccc2Cl)c2ccccc21,·,–,–,68,–,–
CC1CN(C(=O)/C=C/c2ccc([N+](=O)[O-])s2)CC(C)O1 (stereo not given),–,–,·,39.5,–,–
CCCC(=O)Nc1ccc2c(c1)OC[C@H](C)N(C(=O)c1cnccn1)C[C@@H](C)[C@@H](OC)CN(C)C2=O,–,·,·,·,–,–
COc1ccc(CC(=O)NNC(=O)c2cnccn2)cc1,–,–,–,–,–,–
C[C@H]1CCCCO[C@@H](CN(C)Cc2ccc3c(c2)OCO3)[C@@H](C)CN([C@@H](C)CO)C(=O)c2cc(NS(=O)(=O)c3ccccc3)ccc2O1,–,·,–,·,–,–
CCOC(=O)c1c(C)[nH]c(C(=O)N/N=C/c2cc([N+](=O)[O-])ccc2O)c1C,–,–,–,–,·,71.8
Cc1ccc(S(=O)(=O)Nc2ccc3c(c2)C(=O)N([C@@H](C)CO)C[C@H](C)[C@@H](CN(C)C(=O)c2ccncc2)OCCCC[C@@H](C)O3)cc1,–,·,–,·,–,–
C[C@@H]1CCCCO[C@@H](CN(C)S(=O)(=O)c2cn(C)cn2)[C@@H](C)CN([C@H](C)CO)C(=O)c2cc(NS(=O)(=O)c3cccs3)ccc2O1,–,·,–,·,–,–
CCOC(=O)c1[nH]c(C)c(C(=O)Nc2ccccc2C)c1C,–,–,138.3,·,–,–
CNC[C@@H]1Oc2ccc(NC(=O)C3CC3)cc2CC(=O)N([C@@H](C)CO)C[C@H]1C,–,·,–,·,–,–
O=C(Cc1ncon1)Nc1ccc(F)c(F)c1F,–,–,–,78,–,–
COc1cc(NS(=O)(=O)c2ccc(NC(=S)Nc3ccccc3)cc2)nc(OC)n1,–,111,–,–,–,–
CC(=O)N1c2ccc(S(=O)(=O)N3CCCCC3)cc2CC1C(=O)NCc1ccccc1C (stereo not given),–,–,–,39.4,–,–
